Assay results reported in ChEMBL document CHEMBL2146371, “Biologically active dibenzofurans from Pilidiostigma glabrum, an endemic Australian Myrtaceae” (J Nat Prod, 2012).
In brackets after ≈: the same amount, converted by molar mass. Activity calls are given as the source filed them. No cut-off for these calls is given here.

Tests used:
[1] = test system: RAW264.7; experiment: Antiinflammatory activity in mouse RAW264.7 cells assessed as inhibition of LPS-induced nitric oxide production incubated for 1 hr prior to LPS-challenge measured after 20 hrs by Griess method; type: functional, cell-based
In short: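 RAW264 cells (10^6 cells/mL, 120 μL/well) were pre-incubated for 20 h. Compounds in DMSO, diluted 20-fold in medium, were added for 1 h. LPS (10 μL of 10 μg/mL) was then added and incubation continued for 20 h. Nitrite was measured by Griess reagent (23 °C, 20 min, A550) against 0–100 μM standards. Triplicate; expressed as a percentage of solvent control.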

[2] = Cytotoxicity against mouse RAW264.7 cells after 24 hrs by ATPlite assay; type: cell-based; settings: read-out: ED50
In short: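 RAW264 cells were plated at 30 000/well in DMEM with 10% FBS. Compounds were tested at six concentrations from DMSO stocks diluted 20-fold in medium, for 24 h at 37 °C, 5% CO2. Cellular ATP was read by ATPlite luminescence. Triplicate; ED50 with 95% CI from curve fitting.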

[3] = test system: Staphylococcus epidermidis; experiment: Antibacterial activity against Staphylococcus epidermidis ATCC 35984 after overnight incubation by broth microdilution method; type: functional
In short: (§1)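 Broth microdilution (CLSI M7A7, modified) in tryptone soya broth with 0.025 g/mL glucose, replacing Mueller-Hinton. Compounds were 2-fold serially diluted in TSB containing 2% DMSO. Inoculum came from a 0.5 McFarland suspension diluted 1:100, giving about 5 × 10^5 cfu in 100 μL. Plates were incubated overnight at 37 °C. MIC = lowest concentration with no growth visible to the unaided eye.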

[4] = test system: RAW264.7; experiment: Antiinflammatory activity in mouse RAW264.7 cells assessed as inhibition of LPS-induced TNFalpha production incubated for 1 hr prior to LPS-challenge measured after 20 hrs by immunoassay; type: functional, cell-based
In short: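 TNF-α was measured by mouse ELISA kit in the same LPS-stimulated RAW264 supernatants as the nitrite assay. Compounds were added 1 h before LPS (10 μL of 10 μg/mL), followed by 20 h incubation.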

[5] = test system: Staphylococcus aureus; experiment: Antibacterial activity against Staphylococcus aureus ATCC 25923 after overnight incubation by broth microdilution method; type: functional; in short: as §1
[6] = test system: NIH3T3; experiment: Selectivity index, ratio of cytotoxic ED50 for Swiss albino mouse 3T3 cells to IC50 for calcium ionophore A23187-induced PGE2 synthesis in Swiss albino mouse 3T3 cells; type: functional
[7] = Antioxidant activity against AAPH-induced fluorescein peroxidation assessed as trolox equivalent measured every min for 35 mins by fluorimetric analysis; type: functional
In short: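 ORAC: samples were diluted from 20 mg/mL DMSO stock into 75 mM phosphate buffer (pH 7.4), then 2-fold serially, with each tested at two concentrations. Reaction used fluorescein (10 μL, 5 μM) and AAPH (170 μL, 20 mM). Fluorescence was read every minute for 35 min at 37 °C. Values come from a Trolox standard curve (12.5–100 μM) of net AUC and are given as μmol TE/g. Quadruplicate.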

[8] = test system: Staphylococcus aureus; experiment: Antibacterial activity against Staphylococcus aureus ATCC 29213 incubated overnight followed by compound transfer to TSB medium measured after overnight incubation by cell counting; type: functional
[9] = test system: Staphylococcus aureus; experiment: Antibacterial activity against Staphylococcus aureus ATCC 29213 after overnight incubation by broth microdilution method; type: functional; in short: as §1
[10] = test system: RAW264.7; experiment: Selectivity index, ratio of cytotoxic ED50 for mouse RAW264.7 cells to IC50 for LPS-induced nitric oxide synthesis in mouse RAW264.7 cells; type: functional
In short: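 Selectivity index = RAW264 cytotoxicity ED50 (24 h ATPlite) divided by IC50 for inhibition of LPS-induced nitrite production in RAW264 cells.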

[11] = test system: Escherichia coli; experiment: Antibacterial activity against Escherichia coli ATCC 25922 after overnight incubation by broth microdilution method; type: functional; in short: as §1
[12] = test system: Staphylococcus aureus; experiment: Antibacterial activity against Staphylococcus aureus ATCC 25923 incubated overnight followed by compound transfer to TSB medium measured after overnight incubation by cell counting; type: functional
[13] = Antiinflammatory activity in Swiss albino mouse 3T3 cells assessed as inhibition of calcium ionophore A23187-induced PGE2 synthesis incubated for 3 hrs prior to calcium ionophore A23187-challenge measured after 15 mins by enzyme immunoassay; type: functional, cell-based; settings: NIH3T3
In short: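 3T3 cells were seeded at 27 × 10^3/well in phenol-red-free DMEM with 5% FBS and 5% newborn calf serum, then left to attach overnight. Compounds in DMSO (0.5% final) were added for 3 h at 37 °C. A23187 (0.5 mM, 10 μL/well) was then added for 15 min. Supernatant was diluted 81-fold and PGE2 measured by EIA. Triplicate; percent inhibition relative to DMSO control.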

[14] = Cytotoxicity against Swiss albino mouse 3T3 cells; type: cell-based, NIH3T3; settings: read-out: ED50 (the source's name)
[15] = test system: Staphylococcus epidermidis; experiment: Antibacterial activity against Staphylococcus epidermidis ATCC 35984 incubated overnight followed by compound transfer to TSB medium measured after overnight incubation by cell counting; type: functional
[16] = test system: Pseudomonas aeruginosa; experiment: Antibacterial activity against Pseudomonas aeruginosa ATCC 27853 after overnight incubation by broth microdilution method; type: functional; in short: as §1

In the case of `CC[C@H](C)C(=O)c1c(O)c(C)c2oc3c(C)c(O)c(C(=O)CC(C)C)c(O)c3c2c1O` [RHODOMYRTOXIN C], the IC50 [1] is reported as 1.2 µM, the inhibition [1] is reported as “Dose-dependent effect” and the CC50 at 24 h [2] is reported as 1.4 µM. The MIC [3] was 1.9 µM (≈ 0.814 µg/mL), the inhibition [4] was “inactive” and the MIC [5] was 0.9 µM (≈ 0.386 µg/mL). The “Selectivity Index” value [6] was 2.06, the Activity [7] was 1010 µmol/g and the MBC [8] was 7.2 µM (≈ 3.09 µg/mL). The MIC [9] was 7.2 µM (≈ 3.09 µg/mL), the “Selectivity Index” value [10] was 1.17 and the MIC [11] was “inactive”. It also gave an MBC [12] of 0.9 µM (≈ 0.386 µg/mL), an IC50 [13] of 3.4 µM and a CC50 [14] of 7 µM. The MBC [15] was 1.9 µM (≈ 0.814 µg/mL).

For `CC[C@H](C)C(=O)c1c(O)c(C)c(O)c2c1oc1c(C(=O)[C@@H](C)CC)c(O)c(C)c(O)c12`, the IC50 [1] was 5 µM, the inhibition [1] was “Dose-dependent effect” and the CC50 at 24 h [2] was 6.8 µM. For the same compound, the MIC [3] was 3.7 µM (≈ 1.59 µg/mL), the inhibition [4] was “inactive” and the MIC [5] was 3.7 µM (≈ 1.59 µg/mL). It also gave an Activity [7] of 3640 µmol/g, an MBC [8] of 14.7 µM (≈ 6.3 µg/mL) and an MIC [9] of 7.2 µM (≈ 3.09 µg/mL). The “Selectivity Index” value [10] was 1.36, the MIC [11] was “inactive” and the MBC [12] was 3.7 µM (≈ 1.59 µg/mL). The IC50 [13] was over 200 µM, the CC50 [14] was 24.1 µM and the MBC [15] was 3.7 µM (≈ 1.59 µg/mL).

With `CC[C@H](C)C(=O)c1c(O)c(C)c2oc3c(C)c(O)c(C(=O)C(C)C)c(O)c3c2c1O` the IC50 [1] was 0.6 µM, the inhibition [1] was “Dose-dependent effect” and the CC50 at 24 h [2] was 6.5 µM. The MIC [3] was 1.9 µM (≈ 0.787 µg/mL), the inhibition [4] was “inactive” and the MIC [5] was 0.5 µM (≈ 0.207 µg/mL). The “Selectivity Index” value [6] was 1.57, the Activity [7] was 2580 µmol/g and the MBC [8] was 3.9 µM (≈ 1.62 µg/mL). The MIC [9] was 3.9 µM (≈ 1.62 µg/mL), the “Selectivity Index” value [10] was 10.83 and the MIC [11] was “inactive”. The MBC [12] was 1.9 µM (≈ 0.787 µg/mL), the IC50 [13] was 6 µM and the CC50 [14] was 9.4 µM. The MBC [15] was 3.9 µM (≈ 1.62 µg/mL).

For `Oc1cc(O)c2c(c1)O[C@H](c1ccc(O)c(O)c1)[C@H](O)C2`, the Activity [7] was 29200 µmol/g.

In the case of `C[C@H]1COc2c(N3CCN(C)CC3)c(F)cc3c(=O)c(C(=O)O)cn1c23` [LEVOFLOXACIN], the MIC [3] is reported as under 0.53 µM, the MIC [5] is reported as under 0.53 µM and the MIC [9] is reported as under 0.53 µM. It also gave an MIC [11] of under 0.53 µM and an MIC [16] of under 0.53 µM.

In the case of `Cc1c(O)c(C(=O)C(C)C)c(O)c2c1oc1c(C)c(O)c(C(=O)C(C)C)c(O)c12`, the IC50 [1] is reported as 3.4 µM, the inhibition [1] is reported as “Dose-dependent effect” and the CC50 at 24 h [2] is reported as 12 µM. The MIC [3] was 2.7 µM (≈ 1.08 µg/mL), the inhibition [4] was “inactive” and the MIC [5] was 2.7 µM (≈ 1.08 µg/mL). The “Selectivity Index” value [6] was 3.4, the Activity [7] was 1450 µmol/g and the MBC [8] was 11.4 µM (≈ 4.56 µg/mL). For the same compound, the MIC [9] was 2.7 µM (≈ 1.08 µg/mL), the “Selectivity Index” value [10] was 3.53 and the MIC [11] was “inactive”. For the same compound, the MBC [12] was 5.7 µM (≈ 2.28 µg/mL), the IC50 [13] was 4.5 µM and the CC50 [14] was 15.3 µM. For the same compound, the MBC [15] was 22.7 µM (≈ 9.09 µg/mL) and the MIC [16] was “inactive”.

In the case of `CC[C@H](C)C(=O)c1c(O)c(C)c(O)c2c1oc1c(C(=O)C(C)C)c(O)c(C)c(O)c12`, the IC50 [1] is reported as 4.4 µM, the inhibition [1] is reported as “Dose-dependent effect” and the CC50 at 24 h [2] is reported as 17.6 µM. For the same compound, the MIC [3] was 6 µM (≈ 2.49 µg/mL), the inhibition [4] was “inactive” and the MIC [5] was 6 µM (≈ 2.49 µg/mL). For the same compound, the Activity [7] was 6280 µmol/g, the MBC [8] was 24.1 µM (≈ 9.99 µg/mL) and the MIC [9] was 12.1 µM (≈ 5.01 µg/mL). The “Selectivity Index” value [10] was 4, the MIC [11] was “inactive” and the MBC [12] was 24.1 µM (≈ 9.99 µg/mL). For the same compound, the IC50 [13] was over 200 µM, the CC50 [14] was 22.3 µM and the MBC [15] was 6 µM (≈ 2.49 µg/mL).

Work on `Cc1c(O)c(C(=O)C(C)C)c2oc3c(C(=O)C(C)C)c(O)c(C)c(O)c3c2c1O` yielded an IC50 [1] of 89 µM, a CC50 at 24 h [2] of 142 µM and an MIC [3] of 13.2 µM (≈ 5.29 µg/mL). For the same compound, the inhibition [4] was “inactive”, the MIC [5] was 13.2 µM (≈ 5.29 µg/mL) and the Activity [7] was 609 µmol/g. The MBC [8] was 26.5 µM (≈ 10.6 µg/mL), the MIC [9] was 26.5 µM (≈ 10.6 µg/mL) and the “Selectivity Index” value [10] was 1.6. The MIC [11] was “inactive”, the MBC [12] was 26.5 µM (≈ 10.6 µg/mL) and the IC50 [13] was over 200 µM. For the same compound, the CC50 [14] was 44 µM, the MBC [15] was 13.2 µM (≈ 5.29 µg/mL) and the MIC [16] was “inactive”.
